Sampled rows, rich in hits. Any-hit rate of the full collection: about 4.8%.
T cruzi inh – blocks replication of Trypanosoma cruzi. T. cruzi beta-gal in NIH3T3, luminescence, 90 h. inhibition, % (test concentration not listed). actives 1.4% (n = 300,000). AID 1885;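 active means mean inhibition across valid replicates above about 55%, limit read from the data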;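 further: signal also drops with host cell toxicity which is not excluded here; 0% = plate median of DMSO wells and 100% = zero luminescence signal; higher percent means less beta-gal luminescence so fewer parasites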
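System: Mouse NIH/3T3 fibroblasts infected with β-gal-expressing T. cruzi Tulahuen C4 | Quantity: NIH/3T3 cells, 5,000 per well | Reagent: 5000 reporter trypomastigotes per well | Dosing: Compound pinned at 50 nL/well, DMSO | Schedule: 3 h host attachment, then at least 90 h co-culture | Detection: GalScreen luminescence, 60 min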
HSF1 inh – HSF1 inhibition; NIH3T3-HGL HSE-luciferase, MG132-induced, luminescence 8 h; stronger effect = lower value; activity change, negative = inhibition, % at 7.5 µM (by protocol); actives 0.77% (n = 300,000);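 active means more than half of replicate wells show activity change below -50%, luminescence cut by over half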;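 further: luciferase reports HSF-1 transcriptional activity via heat shock element; 0% = median of DMSO wells and -100% = zero luminescence signal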
697 NFkB inh – inhibitors of the PMA/ionomycin-induced NF-kB reporter in 697 B cells | inhibition, % at 4 µM | 697 B-cell NF-kB luciferase reporter, 16 h | actives 0.33% (n = 330,000) | AID 435022; in the data active means inhibition above about 35%
GPR7 antag – blocks human GPR7 receptor signaling; actives 1.1% (n = 290,000); AID 1861; P48145; inhibition, % at 4.4 µM; GPR7-expressing cells, fluorescence antagonist assay; in the data active means inhibition above about 16%, passing the limit was not always enough;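 further: cells stimulated with the agonist NPW; 0% = agonist with vehicle and 100% = vehicle without agonist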
Target sequence (P48145 whole entry, looked up): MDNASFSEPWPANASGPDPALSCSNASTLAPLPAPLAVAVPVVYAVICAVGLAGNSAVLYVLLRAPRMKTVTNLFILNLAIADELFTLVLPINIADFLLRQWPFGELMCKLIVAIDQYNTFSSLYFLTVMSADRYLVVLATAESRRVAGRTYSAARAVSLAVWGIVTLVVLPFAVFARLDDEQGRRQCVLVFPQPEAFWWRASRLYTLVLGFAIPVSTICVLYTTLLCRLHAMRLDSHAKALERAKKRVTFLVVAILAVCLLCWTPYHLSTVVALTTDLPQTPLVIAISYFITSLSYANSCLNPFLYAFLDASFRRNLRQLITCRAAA
HSF1 activator – increases HSF-1 driven luciferase reporter signal | AID 504408 | NIH3T3-HGL HSF-1 luciferase reporter, MG132, 8 h; 100% = twice DMSO control signal | activation, % at 9 µM | actives 1.7% (n = 300,000);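 active means mean replicate activation of at least 50% with a set share of replicates each reaching 50%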;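 further: 0% = median of the neutral control wells and 100% = twice that signal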
Jurkat NFkB inh – inhibitors of the PMA/ionomycin-induced NF-kB reporter in Jurkat cells. PMA/ionomycin-induced NF-kB luciferase reporter, luminescence. inhibition, % at 4 µM. actives 0.53% (n = 330,000). AID 435003; in the data active means inhibition above about 50%
An asterisk follows results filed as active; ? = inconclusive; nt = no result shown.

SMILES | T cruzi inh | HSF1 inh | 697 NFkB inh | GPR7 antag | HSF1 activator | Jurkat NFkB inh
Cc1ccc(NC(=O)CSc2nc(N)cc(N)n2)cc1S(=O)(=O)N1CCOCC1 | -11.6 | -0.8 | 0.2 | 20.0* | 0.7 | 11.9
O=C(NC1CCCC1)C(c1ccncc1)N(Cc1ccco1)C(=O)c1ccc(-c2ccccc2)[nH]1 (stereo not given) | 56.1* | 113.9 | -22.8 | -8.8 | 122.0* | -10.9
CC(C)C(C(=O)NCc1ccccc1)N(CC1CCCO1)C(=O)CNS(=O)(=O)c1ccccc1 (stereo not given) | 20.6 | 35.6 | -7.0 | 2.1 | 82.7* | 0.5
O=C1[C@@H]2Cc3c([nH]c4ccccc34)C(c3cccc(Br)c3)N2C(=O)CN1C1CCN(Cc2ccccc2)CC1 (stereo not given in full) | 64.7* | 1.6 | -5.4 | 24.7 | -6.5 | 12.6
Cc1cc(S(=O)(=O)Nc2ccc(C(=O)NCC(C)(C)N3CCOCC3)cc2)ccc1F | -5.5 | -68.5* | 2.4 | -2.0 | -75.4 | 10.3
CCC(C)COC(=O)C(C#N)c1nc2ccccc2nc1N1CCCCC1 (stereo not given) | 41.3 | 4.5 | -23.1 | -8.2 | 10.6 | -18.0
COc1ccc(OCCN(C)Cc2c(O)ccc3ccccc23)cc1 | -11.0 | 98.8 | 13.0 | 2.8 | 130.0* | 17.7
CCN(C(=O)COC(=O)CCc1ccc(OC)cc1)c1c(N)n(Cc2ccccc2)c(=O)[nH]c1=O | nt | nt | 8.1 | nt | nt | -1.1
C=CCOc1ccn(C)c(=O)n1 | -11.1 | -54.5* | 1.4 | 1.8 | -63.9 | 11.0
CSc1ccccc1Nc1ncnc(N)n1 | -7.2 | -9.0 | -12.6 | -20.6 | 13.2 | -27.4
Cc1ccc(S(=O)(=O)n2ccc3c(OCCOCCNCc4ccc(F)cc4)cccc32)cc1 | 55.3* | 17.9 | -26.2 | 24.3 | 12.2 | 13.9
Cc1cccc(CSc2nc(N)c(C#N)c(-c3cccs3)c2C#N)c1 | 68.2* | 1.6 | -14.6 | -19.5 | -6.1 | 9.8
COC(=O)c1c(NC(=O)c2nn(C)cc2Cl)sc2c1CCCC2 | 30.2 | 14.5 | 20.9 | 5.7 | 58.0* | 7.6
CNC(=S)N(CCc1c(C)[nH]c2ccc(F)cc12)Cc1ccco1 | -1.7 | 11.8 | 12.7 | 20.5 | 43.9 | -0.6
COc1cc(/C=N/NC(=O)CC2(C)OCCCO2)ccc1OCc1ccccc1 | 7.7 | 11.2 | 6.8 | -2.1 | 25.7 | -26.6
CCN(CC(=O)Nc1cc(C)on1)CC(=O)Nc1ccccc1C(F)(F)F | nt | nt | 6.1 | nt | nt | 2.6
COc1cccc(NC(=S)N(CCc2c(C)[nH]c3ccc(C)cc23)Cc2cccs2)c1 | 11.7 | 17.6 | -8.4 | 3.1 | 36.1 | -18.5
COc1ccc(-c2c[n+]3c(n2-c2c(C)n(C)n(-c4ccccc4)c2=O)CCCCC3)cc1 | -28.0 | -1.8 | 21.8 | -15.2 | 1.0 | 23.3
CCn1ccnc1CN(C)Cc1cn(-c2cccc(C)c2)nc1-c1cccc(F)c1 | 55.4* | 5.5 | 8.8 | -9.9 | 6.3 | -11.7
O=C(Cc1ccc(Cl)cc1)c1ccc(O)cc1 | nt | 21.6 | -70.0 | -11.1 | 52.0* | -24.6
Cc1[nH]c2ccc(F)cc2c1CCN(Cc1cccnc1)C(=S)Nc1cccc(F)c1 | 64.7* | 5.2 | 12.7 | 11.6 | 10.7 | -5.4
Cc1ccc(C)c(-n2c(-c3ccc(Br)cc3)csc2=NC(=O)c2ccccc2F)c1 | 63.6* | -9.8 | -55.4 | -15.7 | -6.8 | -15.0
S=C(NCc1ccco1)Nc1ccc(Br)cc1Cl | 30.5 | 166.6 | -26.5 | -9.4 | 199.1* | -13.6
FC(F)(F)c1nnc(-c2ccccc2)nc1Sc1ccccc1 | 15.6 | 260.9 | -39.4 | 18.6 | 260.1* | -26.7
N#CC(=C1CCCC1)c1nc(-c2ccccc2O)cs1 | 13.0 | 22.4 | -193.9 | -5.6 | 19.8 | -128.6
SMILES | T cruzi inh | HSF1 inh | 697 NFkB inh | GPR7 antag | HSF1 activator | Jurkat NFkB inh
ClC(Cl)(Cl)c1nc2ccccc2n2nncc12 | 6.7 | 161.8 | 24.2 | -5.2 | 208.2* | 25.7
N#CC(=C1CCCC1)c1nc(-c2cc3ccccc3oc2=O)cs1 | 23.2 | 51.7 | -192.7 | -16.1 | 72.4* | -97.5
O=C(CSc1nnc(-c2ccccn2)o1)Nc1ccccc1Cl | 2.1 | 16.6 | -114.6 | 14.9 | 51.4* | -57.3
O=C(NCc1cn(-c2ccccc2)nc1-c1ccccc1)c1cc([N+](=O)[O-])cc([N+](=O)[O-])c1 | 61.5* | 25.9 | -1.1 | -6.9 | 38.1 | 2.8
CC(C)NC(=S)NC(c1ccccc1)(c1ccccc1)c1ccccc1 | 54.7* | 4.3 | -33.3 | -6.9 | 3.0 | 7.6
C#CCOCCOCCOCCNc1nc(N2CCN(C(=O)C([C@@H](C)O)n3cc([C@@H](N)CCCCN)nn3)CC2)nc(N2CCN(C(=O)[C@H](CCCN=C(N)N)n3cc(C(N)[C@@H](C)CC)nn3)CC2)n1 (stereo not given in full) | nt | nt | 3.1 | nt | nt | -4.2
O=C(O)/C=C/C(=O)Nc1ccc(Oc2ccccc2)cc1 | 0.8 | -54.1* | 5.4 | -15.2 | -59.0 | -5.9
c1ccc(CCNc2nc3ccccc3n3nnnc23)cc1 | -3.4 | 3.0 | -6.1 | 0.3 | 19.3 | -22.6
C/C(=N\NC(=O)c1ccccn1)C12CC3CC(CC(C3)C1)C2 | 0.1 | -0.5 | -39.6 | -4.3 | 40.4 | -47.9
N#Cc1ccccc1COC(=O)c1ccc(Br)o1 | -5.8 | -5.8 | 1.5 | -1.6 | -6.8 | -1.3
N#Cc1ccccc1COC(=O)c1cc(=O)c2ccccc2o1 | -4.0 | 24.2 | -3.4 | -1.0 | 62.6* | -14.8
CCSc1ccc(C(=O)Nc2ccc(Br)cn2)cc1[N+](=O)[O-] | 26.5 | -4.9 | 10.5 | 5.6 | -0.8 | -28.3
COCCN(C(=O)c1ccco1)c1nc(-c2ccccc2)cs1 | 1.6 | -4.3 | -40.2 | -10.0 | -1.7 | -16.7
C/C(=N\Nc1ccc(C(=O)O)cc1)c1ccc(-n2ccnc2)cc1 | -6.2 | 0.1 | -109.5 | -8.6 | 2.5 | -32.9
CCCCN(C)CCNC(=S)Nc1ccc2nc(N3CCN(CC)CC3)cc(C)c2c1 | ? | -3.9 | -7.7 | -6.8 | -3.5 | 3.4
C=CCCCCCCCCc1nc(SCC(C)=O)n[nH]1 | 14.2 | -1.2 | -31.0 | 20.3* | -13.5 | -12.3
COc1c(C)cc(C(=O)C2CCCN(Cc3cnc(N4CCOCC4)s3)C2)cc1C (stereo not given) | 39.9 | -1.8 | 11.4 | -4.0 | -13.3 | 12.4
CCOC(=O)N1CCC(N2C(=O)c3ccccc3C2Nc2ccc3c(c2)OCCO3)CC1 (stereo not given) | 7.0 | -68.6* | -7.4 | 2.0 | -71.9 | -11.0
O=C(CC(O)CCc1ccccc1)c1ccc(O)cc1 (stereo not given) | nt | nt | -15.2 | nt | nt | -9.6
CCCOc1ccc(C(=O)CCC(=O)OCC(=O)N(C)c2c(N)n(Cc3ccccc3)c(=O)[nH]c2=O)cc1 | -2.8 | -4.2 | -32.4 | -10.8 | -1.5 | -3.4
COc1ccc(C(=O)Nc2nc3ccccc3s2)cc1OC | -3.9 | 35.7 | -141.3 | -3.3 | 71.4* | -68.5
Cc1c(C)n(CCCN(C)C)c2ncnc(NCc3ccccc3)c12 | 55.2* | -1.3 | -27.1 | 2.1 | -9.2 | -10.8
Cc1sc(NC(=O)c2ccccc2)c(C#N)c1-c1ccccc1 | 8.8 | 33.1 | -165.5 | -17.2 | 57.2* | -82.6
